Experimental data taken from the array DNA melting data of Ke et al. (doi:10.1101/2024.01.08.574731).

Experiments:
[1] = folding enthalpy; higher = less favourable; fluorescence melt of hairpins on a sequencing array, two-state fit; details: sodium 0.088 M
Outline: (§1)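 Melting temperature and folding enthalpy were obtained by bootstrapped two-state fitting. Fits used Cy3 fluorescence of library hairpins with annealed Cy3 and quencher oligos on a sequenced MiSeq flow cell, imaged in 50 mM Na-HEPES pH 8.0, 25 mM NaCl in 2.5 °C steps up to 60 °C and normalised to pre-quench Cy3 and control constructs. Four replicates were combined by inverse-variance weighting, and fitted temperatures were raised by 9.35 °C to match UV melts.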

[2] = melting temperature; fluorescence melt of hairpins on a sequencing array, two-state fit, raised by 9.35 °C to match UV melts; details: sodium 0.088 M
Outline: as §1

| Sequence | folding enthalpy [1] | Tm [2] |
| --- | --- | --- |
| GAATTTGGAAACGAATTC (((((.(....).))))) | -35.8 kcal/mol | 38.8 °C |
| GATCCTGGAAACAGGATC (((((((....))))))) | -44.4 kcal/mol | 61.7 °C |
| GGGGCCGAAAGGCTGCCC ((((((....)))..))) | -14.2 kcal/mol | 46.4 °C |
| GTGACGCCGAAAGGCCAC (((..(((....)))))) | -11.8 kcal/mol | 45.2 °C |
| GTGCCGGGAAACTGGCAC (((((.(....).))))) | -37 kcal/mol | 66 °C |
| GCGTCGGGAAACCGGTGC ((..(((....)))..)) | -21.2 kcal/mol | 48.7 °C |
| GATCCTCGCGAGGATC ((((((....)))))) | -43.4 kcal/mol | 60.4 °C |
| GATCGTTGATACGATC ((((((....)))))) | -35.3 kcal/mol | 54.3 °C |
| CGAGCCGGAAACGGATCG (((.(((....))).))) | -41.2 kcal/mol | 61.7 °C |
| GAATGCGAAAGCAGTTC ((((((....))).))) | -13.9 kcal/mol | 41.8 °C |
| GCTTACGAAAGTAGCAGC ((((((....)))..))) | -18.4 kcal/mol | 38.1 °C |
| GTACGTCGAAAGACCTAC (((.(((....))).))) | -13.6 kcal/mol | 34.3 °C |
| GGGGCTGGAAACGGTCCC (((.(.(....).).))) | -33 kcal/mol | 49.6 °C |
| CGCGACCGGAAACGGGCG (((..(((....)))))) | -11.7 kcal/mol | 60 °C |
| GTTGTCGAAAGACGGAAC ((((((....)))..))) | -10.3 kcal/mol | 31.3 °C |
| GTCGTGGAAACACGAC ((((((....)))))) | -35.4 kcal/mol | 68.5 °C |
| GAGAATGGAAACGTTCTC (((((.(....).))))) | -33.9 kcal/mol | 42.9 °C |
| GGTAATCGAAAGATGACC (((.(((....))).))) | -33.9 kcal/mol | 47.5 °C |
| GCTTGGCGAAAGCTGAGC (((..((....))..))) | -22.3 kcal/mol | 56.2 °C |
| GGAGCCGAAAGGCAATCC ((((((....)))..))) | -11.2 kcal/mol | 38 °C |
| GTTGCCGAAAGGCTAAC ((((((....))).))) | -14 kcal/mol | 42.3 °C |
| GCCGTGCGAAAGCATCGC ((..(((....)))..)) | -11.1 kcal/mol | 50.2 °C |
| GTACTCGAAAGAGGTAC ((((((....))).))) | -21.1 kcal/mol | 42.7 °C |

| Sequence | folding enthalpy [1] | Tm [2] |
| --- | --- | --- |
| GCAACAGGAAACTATTGC ((((.((....)).)))) | -19.2 kcal/mol | 31.8 °C |
| GCTCCGCGAAAGCGAGGC ((..(((....)))..)) | -14.4 kcal/mol | 55.6 °C |
| GTATCGGGAAACCGACAC ((.((((....)))).)) | -19.5 kcal/mol | 39.3 °C |
| GTACTCGAAAGAGAGTAC ((((((....)))..))) | -29.4 kcal/mol | 46.8 °C |
| GTGGCGCGAAAGCGCAC (((.(((....)))))) | -8.04 kcal/mol | 57.6 °C |
| GATTGCGAAAGCAGAATC ((((((....)))..))) | -13.8 kcal/mol | 35.4 °C |
| GTAAGCCCGAAAGGGTAC (((..(((....)))))) | -10.6 kcal/mol | 28.1 °C |
| GTAGTCGAAAGACTAC ((((((....)))))) | -31.9 kcal/mol | 64.1 °C |
| GTGGTTGGAAACGATCAC (((.(.(....).).))) | -18 kcal/mol | 34.1 °C |
| GCGAAGCGAAAGCTCCGC (((.(((....))).))) | -36.7 kcal/mol | 50.9 °C |
| GTGCCTCGAAAGAGTCAC (((.(((....))).))) | -29.5 kcal/mol | 50.4 °C |
| GATCCGGAGCGGATC ((((((...)))))) | -33.3 kcal/mol | 56.1 °C |
| GGGTCCGGAAACGGATCC ((.((((....)))).)) | -38.1 kcal/mol | 59.1 °C |
| GTGTCGTCGAAAGACCAC (((..(((....)))))) | -19.2 kcal/mol | 38.4 °C |
| GACAGAGGAAACTTTGTC ((((.((....)).)))) | -25.3 kcal/mol | 36.7 °C |
| GGGCAAACGAAAGTTCCC (((..(((....)))))) | -19.5 kcal/mol | 35.6 °C |
| GCACCCGGAAACGGATGC (((.(((....))).))) | -25.5 kcal/mol | 51.6 °C |
| GGTCTCGGAAACAAGACC (((((.(....).))))) | -31.8 kcal/mol | 41.9 °C |
| GATCCGATCCCGGATC ((((((....)))))) | -38.9 kcal/mol | 55.6 °C |
| GGGCCCGGAAACGGACCC (((.(((....))).))) | -39.3 kcal/mol | 58.8 °C |
| GTGGTTTCGAAAGAACAC (((..(((....)))))) | -15.6 kcal/mol | 31.3 °C |
| GCGGGCGGAAACACCCGC (((((.(....).))))) | -44.2 kcal/mol | 60.5 °C |
| GGGCCTCGAAAGAGCCCC (((.(((....))).))) | -15.7 kcal/mol | 57.2 °C |

| Sequence | folding enthalpy [1] | Tm [2] |
| --- | --- | --- |
| GCTTTGCGAAAGCACGGC ((..(((....)))..)) | -16.6 kcal/mol | 41.7 °C |
| GGCTTCGAAAGAAGCGCC ((((((....)))..))) | -9.54 kcal/mol | 57 °C |
| GATCGTTGTTACGATC ((((((....)))))) | -37.7 kcal/mol | 57.4 °C |
| GGTGTCGGAAACGGTACC (((..((....))..))) | -28.6 kcal/mol | 40.9 °C |
| GTTGGGACGAAAGTCAAC (((..(((....)))))) | -19.6 kcal/mol | 41.5 °C |
| GCTCTCGAAAGAGGCAGC ((((((....)))..))) | -15.5 kcal/mol | 42.3 °C |
| GCGGTCGAAAGACCTCGC ((((((....)))..))) | -14.8 kcal/mol | 50.2 °C |
| CGTACGGAAACGTCAACG ((((((....)))..))) | -13.5 kcal/mol | 32.2 °C |
| GCGGAGCGAAAGCAACGC (((..((....))..))) | -20.2 kcal/mol | 66.9 °C |
| GATCTAAACCTAGATC ((((((....)))))) | -33.8 kcal/mol | 39.3 °C |
| GATAGGGGAAACCCCATC (((.(((....))).))) | -16.9 kcal/mol | 35.6 °C |
| GCCAAAGGAAACTTCGGC (((.(((....))).))) | -24 kcal/mol | 39.6 °C |
| GATCTCTTGGGAGATC ((((((....)))))) | -40.4 kcal/mol | 54 °C |
| GCAACAGGAAACTGTCGC ((.((((....)))).)) | -32.1 kcal/mol | 44.2 °C |
| GATCGCTTGAGCGATC ((((((....)))))) | -27.6 kcal/mol | 67.6 °C |
| GGATTCCCGAAAGGGTCC (((..(((....)))))) | -14.6 kcal/mol | 39.3 °C |
| GATCCTGGTAAGGATC ((((((....)))))) | -41.8 kcal/mol | 65.8 °C |
| GCAAAGCGAAAGCGCTGC (((..((....))..))) | -16.9 kcal/mol | 57.4 °C |
| GATCAATCTTTTGATC ((((((....)))))) | -34.1 kcal/mol | 46.5 °C |
| GATCATCATAATGATC ((((((....)))))) | -36.3 kcal/mol | 47.1 °C |
| GCGATCGAAAGATGTCGC ((((((....)))..))) | -22.4 kcal/mol | 43 °C |
| GCAGTGGGAAACCGCTGC ((((.((....)).)))) | -49.4 kcal/mol | 62.1 °C |
